From ChEMBL document CHEMBL1135529, “New inhibitors of bacterial protein synthesis from a combinatorial library of macrocycles” (J Med Chem, 2002) come the findings set out here.

Values after ≈ are worked out from the molar mass of the structure shown. Some results are limits rather than exact numbers.

Assay type in all cases: functional
In assay [1] the test system is Escherichia coli. The assay can be described thus: In vitro minimum inhibition concentration against Escherichia coli K-12, wild type. The procedure, abridged:
(§1)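 Broth microdilution in duplicate. Overnight culture added to compound in 2.5% DMSO in water; final inoculum about 10²–10³ CFU/well. Growth relative to no-compound control read as A595 after 20–24 h at 37 °C. MIC reported as a range: complete inhibition at the upper concentration, viable cells at the lower. Top concentration 100 μM.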

Assay [2] in a line: In vitro inhibition of translation in luciferase SP6 control plasmid. Summed up: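 Luciferase mRNA transcribed from SP6 plasmid with SP6 RNA polymerase, then translated in E. coli S30 extract for linear templates with S30 premix and complete amino acid mix (1 mM each, 10× stock). 90 min at 37 °C; functional luciferase detected by luminescence. IC50 = concentration reducing luciferase activity to 50% of control.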

Assay [3] relates to Escherichia coli. The assay can be described thus: In vitro minimum inhibition concentration against Escherichia coli D21f2, LPS mutant; Range is from 12-25. The procedure, abridged:
as §1

The subject of assay [4] is Escherichia coli. The assay can be described thus: In vitro minimum inhibition concentration against Escherichia coli KZM120, pump mutant. The procedure, abridged:
as §1

Assay [5] concerns Escherichia coli. Put plainly: In vitro minimum inhibition concentration against Escherichia coli Ram195, pump mutant. Summed up: as §1
The subject of assay [6] is Escherichia coli. The assay can be described thus: Inhibition of cell free transcription/translation by Escherichia coli s30 bacterial extract. The procedure, abridged:
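Coupled transcription/translation in E. coli S30 extract with pBest Luc plasmid (0.125 μg/μL stock), S30 premix and complete amino acid mix (1 mM each, 10× stock). 35 min at 37 °C, then luciferase read by luminescence. IC50 = concentration reducing luciferase activity to 50% of control; compounds HPLC-purified before IC50 determination.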

Assay [7] relates to Escherichia coli. The assay can be described thus: In vitro minimum inhibition concentration against Escherichia coli KZM120, pump mutant; Range is from 50-100. The procedure, abridged: as §1
Assay [8] has as its system Escherichia coli. Put plainly: In vitro minimum inhibition concentration against Escherichia coli Ram195, pump mutant; Range is from 50-100. The procedure, abridged: as §1
Assay [9] deals with Escherichia coli. Put plainly: In vitro minimum inhibition concentration against Escherichia coli K-12, wild type; Range is from 50-100. Summed up: as §1
Assay [10] deals with Escherichia coli. The assay can be described thus: In vitro minimum inhibition concentration against Escherichia coli D21f2, LPS mutant; Range is from 25-50. Summed up: as §1
In assay [11] the test system is Escherichia coli. Put plainly: In vitro minimum inhibition concentration against Escherichia coli D21f2, LPS mutant; Range is from 25-50. Summed up:
as §1

With `NCCCC[C@H]1COc2ccc(NC(=O)c3ccc4nc(O)c(O)nc4c3)cc2C(=O)NC[C@@H](N)C(=O)N[C@@H](Cc2ccccc2)C(=O)N1`, the MIC in the assay on Escherichia coli [1] is > 100 µM; with Escherichia coli [3], 25 µM (≈ 16.8 µg/mL); in the assay on Escherichia coli [4] it was > 100 µM; in the assay with Escherichia coli [5], > 100 µM. For the same compound, the values for the IC50 (in assay [2]; in the assay on Escherichia coli [6]) were 50 µM and 40 µM, respectively.
Turning to `NC(N)=NCCC[C@H]1COc2ccc(NC(=O)CCNC(=O)c3ccc4nc(O)c(O)nc4c3)cc2C(=O)NC[C@@H](N)C(=O)N[C@@H](Cc2ccc(N)cc2)C(=O)N1`, inhibition in the assay with Escherichia coli [6] was half-maximal at 3 µM (IC50).
The same measure, in the same setting: the same measure for `NC(N)=NCCC[C@H]1COc2ccc(NC(=O)CCCCCNC(=O)c3ccc4nc(O)c(O)nc4c3)cc2C(=O)NC[C@@H](N)C(=O)N[C@@H](Cc2ccc(N)cc2)C(=O)N1`: 33 µM.
Regarding `NC(N)=NCCC[C@H]1COc2ccc(NC(=O)c3ccc4ccccc4c3)cc2C(=O)NC[C@@H](N)C(=O)N[C@@H](Cc2ccc(N)cc2)C(=O)N1`, in the assay on Escherichia coli [6], the 50% inhibitory concentration (IC50) was > 100 µM.
Still for that read-out and setting: the same measure for `NC(N)=NCCC[C@H]1COc2ccc(NS(=O)(=O)c3ccc4nc(O)c(O)nc4c3)cc2C(=O)NC[C@@H](N)C(=O)N[C@@H](Cc2ccc(N)cc2)C(=O)N1`: 62 µM; for `NC(N)=NCCC[C@H]1COc2ccc(NC(=O)CNC(=O)c3ccc4nc(O)c(O)nc4c3)cc2C(=O)NC[C@@H](N)C(=O)N[C@@H](Cc2ccc(N)cc2)C(=O)N1`: 50 µM.
Turning to `NC(N)=NCCC[C@@H]1COc2ccc(NC(=O)c3ccc4nc(O)c(O)nc4c3)cc2C(=O)NC[C@H](N)C(=O)N[C@H](Cc2ccccc2)C(=O)N1`, the minimal inhibitory concentration (MIC) against Escherichia coli [7] was 100 µM (≈ 69.9 µg/mL); in the assay on Escherichia coli [8], 100 µM (≈ 69.9 µg/mL); against Escherichia coli [9] it was 100 µM (≈ 69.9 µg/mL); with Escherichia coli [10], 50 µM (≈ 34.9 µg/mL). The compound also yielded an IC50 with Escherichia coli [6] of 12 µM.
For `NC(N)=NCCC[C@@H]1COc2ccc(NC(=O)c3ccc4nc(O)c(O)nc4c3)cc2C(=O)NC[C@H](N)C(=O)N[C@H](Cc2ccc(O)cc2)C(=O)N1`, the MIC against Escherichia coli [1] was > 100 µM; in the assay on Escherichia coli [3], 25 µM (≈ 17.9 µg/mL); in the assay on Escherichia coli [4], > 100 µM; in the assay with Escherichia coli [5] it was > 100 µM. In addition, the IC50 was determined as 35 µM in [2] and 15 µM with Escherichia coli [6].
In the assay on Escherichia coli [6], `NC(N)=NCCC[C@@H]1COc2ccc(NC(=O)c3ccc4nc(O)c(O)nc4c3)cc2C(=O)NC[C@@H](N)C(=O)N[C@H](Cc2cccnc2)C(=O)N1` showed an IC50 of 20 µM.
The same measure, in the same setting: the same measure for `NC(N)=NCCC[C@H]1COc2ccc(NC(=O)c3cc4nc(O)c(O)nc4cc3[N+](=O)[O-])cc2C(=O)NC[C@@H](N)C(=O)N[C@@H](Cc2ccc(N)cc2)C(=O)N1`: > 100 µM.
Regarding `NC(N)=NCCC[C@H]1COc2ccc(NC(=O)c3ccc4nc(O)c(O)nc4c3)cc2C(=O)NC[C@@H](N)C(=O)N[C@@H](Cc2ccc(O)cc2)C(=O)N1`, the MIC with Escherichia coli [1] is > 100 µM; in the assay on Escherichia coli [4] it was > 100 µM; against Escherichia coli [10] it was 50 µM (≈ 35.7 µg/mL); against Escherichia coli [5], > 100 µM. The IC50 in assay [2] was 50 µM; in the assay on Escherichia coli [6] it was 25 µM.
As to `NC(N)=NCCC[C@H]1COc2ccc(NC(=O)c3ccc4ccccc4n3)cc2C(=O)NC[C@@H](N)C(=O)N[C@@H](Cc2ccc(N)cc2)C(=O)N1`, the half-inhibitory concentration (IC50) in the assay on Escherichia coli [6] is > 100 µM.
As for `NC(N)=NCCC[C@H]1COc2ccc(NC(=O)c3ccc4nc(O)c(O)nc4c3)cc2C(=O)NC[C@@H](N)C(=O)N[C@@H](Cc2ccc(N)cc2)C(=O)N1`, the MIC is > 100 µM with Escherichia coli [1], 50 µM (≈ 35.7 µg/mL) against Escherichia coli [11], > 100 µM in the assay on Escherichia coli [4] and > 100 µM against Escherichia coli [5]. Also, the 50% inhibitory concentration (IC50) in assay [2] was 13 µM; in the assay on Escherichia coli [6], 16 µM.
For the compound `Cc1nc2ccc(C(=O)Nc3ccc4c(c3)C(=O)NC[C@@H](N)C(=O)N[C@@H](Cc3ccc(N)cc3)C(=O)N[C@@H](CCCN=C(N)N)CO4)cc2nc1C`, the half-maximal inhibitory concentration (IC50) with Escherichia coli [6] was > 100 µM.
For `Cc1cc2nc(O)c(O)nc2cc1S(=O)(=O)Nc1ccc2c(c1)C(=O)NC[C@@H](N)C(=O)N[C@@H](Cc1ccc(N)cc1)C(=O)N[C@@H](CCCN=C(N)N)CO2`, the midpoint of inhibition in the assay on Escherichia coli [6], the IC50, lay at 2 µM.
Take `NC(N)=NCCC[C@H]1COc2ccc(NC(=O)c3ccc4cccnc4c3)cc2C(=O)NC[C@@H](N)C(=O)N[C@@H](Cc2ccc(N)cc2)C(=O)N1`: the IC50 in the assay on Escherichia coli [6] is > 100 µM.
With `Cn1c(=O)c(=O)n(C)c2cc(C(=O)Nc3ccc4c(c3)C(=O)NC[C@@H](N)C(=O)N[C@@H](Cc3ccc(N)cc3)C(=O)N[C@@H](CCCN=C(N)N)CO4)ccc21`, the IC50 with Escherichia coli [6] is > 100 µM.
As for `NC(N)=NCCC[C@@H]1COc2ccc(NC(=O)c3ccc4nc(O)c(O)nc4c3)cc2C(=O)NC[C@H](N)C(=O)N[C@H](Cc2ccc(N)cc2)C(=O)N1`, the minimal inhibitory concentration (MIC) is > 100 µM against Escherichia coli [1], 25 µM (≈ 17.8 µg/mL) with Escherichia coli [3], > 100 µM with Escherichia coli [4] and > 100 µM against Escherichia coli [5]. In addition, the 50% inhibitory concentration (IC50) in assay [2] was 25 µM; in the assay with Escherichia coli [6], 17 µM.
As for `NC[C@H]1O[C@H](O[C@H]2[C@H](O)[C@@H](O[C@H]3O[C@H](CO)[C@@H](O)[C@H](N)[C@H]3O)[C@H](N)C[C@@H]2N)[C@H](O)[C@@H](O)[C@@H]1O` [KANAMYCIN], the results for the IC50 (in assay [2]; in the assay on Escherichia coli [6]) were 0.08 µM and 0.04 µM, respectively.
Turning to `NC(N)=NCCC[C@H]1COc2ccc(NC(=O)CCCNC(=O)c3ccc4nc(O)c(O)nc4c3)cc2C(=O)NC[C@@H](N)C(=O)N[C@@H](Cc2ccc(N)cc2)C(=O)N1`, in the assay with Escherichia coli [6], inhibition was half-maximal at 75 µM (IC50).
On the same count and under the same terms, in the case of `CN(CC(=O)Nc1ccc2c(c1)C(=O)NC[C@@H](N)C(=O)N[C@@H](Cc1ccc(N)cc1)C(=O)N[C@@H](CCCN=C(N)N)CO2)C(=O)c1ccc2nc(O)c(O)nc2c1` it was > 100 µM.
Same read-out and setting: in the case of `NC(N)=NCCC[C@H]1COc2ccc(NC(=O)c3ccc4nc(O)c(O)nc4c3)cc2C(=O)NC[C@@H](N)C(=O)N[C@@H](Cc2cccnc2)C(=O)N1` it was 50 µM.
